Results taken from ChEMBL document CHEMBL4480403, “DDX3X Helicase Inhibitors as a New Strategy To Fight the West Nile Virus Infection” (J Med Chem, 2019).
Activity calls are given as the source filed them. The calls are words filed in the database; no cut-off is given here.

Legend:
[1] = biological target: ATP-dependent RNA helicase DDX3X (Homo sapiens, UniProt O00571); test: Inhibition of full length His-tagged human DDX3X expressed in Escherichia coli assessed as reduction in DDX3X helicase activity using FAM-labeled double stranded RNA as substrate after 40 mins by FRET assay relative to control
Method in brief: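 Recombinant His-tagged full-length DDX3X expressed in E. coli, Ni-NTA purified. Unwinding of FAM-labelled dsRNA, with capture strand at 100 nM, in Tris-HCl pH 8, 70 mM KCl, 2 mM MgCl2, 2 mM DTT, 2 mM ATP. Started with DDX3X, 37°C, 40 min, fluorescence read every 30 s. Initial slope gives unwinding rate; IC50 by nonlinear regression of triplicates.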

West Nile virus [2] = test: Antiviral activity against West Nile virus; assay type: functional, organism-based
Method in brief: (§1)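 Huh7 cells (2.5 × 10^5 per well, overnight) infected with lineage 2 WNV at MOI 0.1 for 1 h at 37°C, washed, then compound added in 10-fold dilutions (final 100–0.01 μM) with DMSO as virus control. Agarose overlay, 4 days at 37°C, methanol fixation, crystal violet staining. PFU relative to DMSO; IC50 by exponential fit at 50% PFU. Duplicates, repeated at least twice.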

[3] = (§2) Cytotoxicity against human HuH7 cells after 3 days by MTT assay; assay type: cell-based, Huh-7; details: human, HuH7 cells
Method in brief: (§3)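 Huh7 cells (2.5 × 10^4 per well) adhered overnight. Confluent monolayers washed, then treated with compound (final 100–0.01 μM) or DMSO control for 3 days at 37°C. Viability by MTT, absorbance 570 nm, expressed relative to DMSO-treated cells.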

West Nile virus [4] = test: Antiviral activity against West Nile virus infected in human HuH7 cells incubated for 4 days by crystal violet staining based plaque reduction assay; assay type: functional, organism-based; details: Huh-7, 96 h; method in brief: as §1
[5] = Apparent permeability of the compound by PAMPA; assay type: ADME
Method in brief: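 PAMPA: 0.5 mM donor solution in pH 7.4 phosphate buffer, diluted from 1 mM DMSO stock. Filter coated with 1% phosphatidylcholine in dodecane; acceptor 50% DMSO in buffer. Incubated 5 h at room temperature with shaking. Donor and acceptor quantified by LC-UV at 280 nm and Papp calculated. Three plates on different days.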

[6] = Metabolic stability in human liver microsomes at 50 uM after 60 mins in presence of NADPH-generating system by LC-UV-MS analysis; assay type: ADME, Microsome; details: read-out: Stability
Method in brief: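 Compound at 50 μM final (DMSO ≤2%) incubated with human liver microsomes (0.2 mg/mL) and NADPH-generating system in 125 mM phosphate buffer pH 7.4, 37 °C, 60 min. Remaining compound measured by LC-ESI-MS in positive ion mode, with UV at 280 nm.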

[7] = biological target: T1, ATP-dependent RNA helicase DDX1 (Homo sapiens, UniProt Q92499); test: Inhibition of human DDX1 helicase activity
T1 sequence (Q92499 whole entry): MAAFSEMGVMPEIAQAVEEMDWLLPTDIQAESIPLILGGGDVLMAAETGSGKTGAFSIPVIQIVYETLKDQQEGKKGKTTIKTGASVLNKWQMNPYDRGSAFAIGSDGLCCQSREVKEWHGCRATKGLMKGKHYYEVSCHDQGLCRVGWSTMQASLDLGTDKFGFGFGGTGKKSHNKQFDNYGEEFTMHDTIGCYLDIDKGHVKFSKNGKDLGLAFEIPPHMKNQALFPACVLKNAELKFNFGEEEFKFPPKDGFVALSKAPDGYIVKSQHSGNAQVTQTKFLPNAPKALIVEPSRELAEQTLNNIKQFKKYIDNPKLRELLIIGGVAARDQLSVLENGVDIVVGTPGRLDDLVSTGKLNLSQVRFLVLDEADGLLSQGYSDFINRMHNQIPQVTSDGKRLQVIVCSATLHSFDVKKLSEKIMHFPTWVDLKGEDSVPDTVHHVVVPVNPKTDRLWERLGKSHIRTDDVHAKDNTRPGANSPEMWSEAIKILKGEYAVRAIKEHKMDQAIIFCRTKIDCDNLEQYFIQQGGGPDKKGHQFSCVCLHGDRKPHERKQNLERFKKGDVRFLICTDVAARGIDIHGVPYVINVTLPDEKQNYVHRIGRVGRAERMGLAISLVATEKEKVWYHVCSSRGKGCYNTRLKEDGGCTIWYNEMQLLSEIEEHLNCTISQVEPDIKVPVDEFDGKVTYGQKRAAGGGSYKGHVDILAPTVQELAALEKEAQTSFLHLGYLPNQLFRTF

Huh-7 = test: as §2; assay type: cell-based; details: Homo sapiens, Huh-7, 72 h; method in brief: as §3
Vero = test: Cytotoxicity against African green monkey Vero cells after 3 days by MTT assay; assay type: cell-based; details: Chlorocebus sabaeus, 72 h
Method in brief: (§4)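 Confluent monolayers were washed with PBS and treated in DMEM with DMSO alone (control) or compound at final 100, 10, 1, 0.1, 0.01 μM. Cells were incubated 3 days at 37°C, then given MTT with absorbance read at 570 nm. Cytotoxicity was taken as the OD ratio of treated to DMSO wells, and CC50 was the concentration killing 50% of uninfected cells.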

A549 = test: Cytotoxicity against human A549 cells after 3 days by MTT assay; assay type: cell-based; details: A549, 72 h; method in brief: as §4
West Nile virus [8] = test: Antiviral activity against West Nile virus infected in African green monkey Vero cells incubated for 4 days by crystal violet staining based plaque reduction assay; assay type: functional, organism-based; details: 96 h
Method in brief: (§5)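 Cell monolayers at 80–90% confluence were infected with WNV lineage 2 strain at MOI 0.1 for 1 h at 37°C with 5% CO2, then washed. DMSO vehicle or compound (final 100, 10, 1, 0.1, 0.01 μM) was added in duplicate under a 0.5% agarose overlay. Ribavirin served as reference. After methanol fixation and 0.1% crystal violet staining, PFU were expressed relative to DMSO control. IC50 was interpolated at 50% PFU; experiments were repeated at least twice.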

West Nile virus [9] = test: Antiviral activity against West Nile virus infected in human A549 cells incubated for 4 days by crystal violet staining based plaque reduction assay; assay type: functional, organism-based; details: A549, 96 h; method in brief: as §5
West Nile virus [10] = test: Antiviral activity against West Nile virus infected in human HuH7 cells at 1 to 10 uM added after 3 hrs post infection by crystal violet staining based plaque reduction assay; assay type: functional, organism-based
Method in brief: (§6)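 Huh7 cells infected with WNV at MOI 0.1; compound at 1 µM and 10 µM added at various times relative to infection. Read-out by viral plaque reduction assay. Means with standard deviation.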

West Nile virus [11] = test: Antiviral activity against West Nile virus infected in human HuH7 cells at 1 to 10 uM added before 2 hrs post infection by crystal violet staining based plaque reduction assay; assay type: functional, organism-based; method in brief: as §6
West Nile virus [12] = test: Antiviral activity against West Nile virus infected in human HuH7 cells assessed as reduction in genomic RNA at 1 uM added at 3 hrs hrs post viral infection by PCR analysis; assay type: functional, organism-based
Method in brief: (§7)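 Huh7 cells infected with WNV at MOI 0.1; compound at 1 µM added 1 h or 3 h after infection. Total RNA (200 ng) reverse-transcribed with strand-specific primers for genomic or complementary WNV RNA, then quantified by real-time PCR against plasmid standards. Detection limit 10 copies. Means with standard deviation.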

West Nile virus [13] = test: Antiviral activity against West Nile virus infected in human HuH7 cells assessed as reduction in genomic RNA at 1 uM added at 1 hr post viral infection by PCR analysis; assay type: functional, organism-based; method in brief: as §7
West Nile virus [14] = test: Antiviral activity against West Nile virus infected in human HuH7 cells assessed as reduction in complementary RNA at 1 uM added at 1 hr post viral infection by PCR analysis; assay type: functional, organism-based; method in brief: as §7
West Nile virus [15] = test: Antiviral activity against West Nile virus infected in human HuH7 cells assessed as reduction in capsid protein levels at 1 uM added at 1 hr post infection by SDS-PAGE analysis; assay type: functional, organism-based
Method in brief: (§8)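 Huh7 cells were infected with WNV at MOI 0.1, with compound at 1 µM added 1 h or 3 h after infection; a no-compound infected control was run alongside. Cell lysates were run on 10% SDS-PAGE and immunoblotted with anti-capsid polyclonal antibody, then peroxidase-conjugated anti-rabbit IgG.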

West Nile virus [16] = test: Antiviral activity against West Nile virus infected in human HuH7 cells assessed as reduction in capsid protein levels at 1 uM added at 3 hrs post infection by SDS-PAGE analysis; assay type: functional, organism-based; method in brief: as §8

Chain of ATP-dependent RNA helicase DDX3X (O00571 2-662 limits assumed): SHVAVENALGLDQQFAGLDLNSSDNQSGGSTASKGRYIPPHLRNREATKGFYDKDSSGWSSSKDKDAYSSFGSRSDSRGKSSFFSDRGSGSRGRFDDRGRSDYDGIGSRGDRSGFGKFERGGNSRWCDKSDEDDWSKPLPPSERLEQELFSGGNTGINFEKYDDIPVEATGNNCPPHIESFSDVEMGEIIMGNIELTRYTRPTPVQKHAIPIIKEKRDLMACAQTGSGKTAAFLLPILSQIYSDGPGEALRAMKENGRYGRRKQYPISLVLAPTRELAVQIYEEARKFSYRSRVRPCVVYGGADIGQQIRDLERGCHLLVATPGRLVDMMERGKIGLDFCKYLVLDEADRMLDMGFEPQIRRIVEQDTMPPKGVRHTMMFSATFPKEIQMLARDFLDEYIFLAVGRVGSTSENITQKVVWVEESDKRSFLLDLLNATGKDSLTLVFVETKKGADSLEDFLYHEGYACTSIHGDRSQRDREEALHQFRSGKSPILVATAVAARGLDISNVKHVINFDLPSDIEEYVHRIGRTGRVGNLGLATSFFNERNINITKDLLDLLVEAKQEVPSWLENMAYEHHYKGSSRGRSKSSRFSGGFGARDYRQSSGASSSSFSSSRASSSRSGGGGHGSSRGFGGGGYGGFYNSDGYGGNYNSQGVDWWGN

CCOCc1cn(-c2cccc(S(=O)(=O)Nc3cccc(N4CCOCC4)c3)c2)nn1
inhibition [1]: inactive

CCCCc1cn(-c2ccc(S(=O)(=O)Nc3ccccc3O)cc2)nn1
inhibition [1]: 57%

CCOC(=O)[C@@](C)(O)[C@@H]1C[C@@H](CO[Si](c2ccccc2)(c2ccccc2)C(C)(C)C)O[C@H]1n1cc(F)c(=O)[nH]c1=O
EC50 (West Nile virus [2]): 27 µM

C[C@@]1(O)[C@H](O)[C@@H](CO)O[C@H]1n1cnc2c(=O)[nH]c(N)nc21 [2'-B-METHYL-GUANOSINE]
EC50 (West Nile virus [2]): 30 µM

O=S(=O)(Nc1ccccc1C(F)(F)F)c1cccc(-n2cc(C3CCCCC3)nn2)c1
inhibition [1]: 52%

CCOCc1cn(-c2cccc(S(=O)(=O)Nc3ccccc3C(F)(F)F)c2)nn1
inhibition [1]: 98% | CC50 at 72 h [3]: > 200 µM | EC50 (West Nile virus [4]): 65.9 µM | Papp [5]: 0.71 ×10⁻⁶ cm/s | remaining at 1 h, 50 µM [6]: 97.1%

CCCCc1cn(-c2ccc(NC(=O)Nc3ccccc3C)cc2)nn1
inhibition [1]: 98% | IC50 [7]: > 200 µM | CC50 at 72 h [3]: > 200 µM | EC50 (West Nile virus [4]): 8.8 µM | remaining at 1 h, 50 µM [6]: 99%

CCCCc1cn(-c2cccc(S(=O)(=O)Nc3ccccc3C(F)(F)F)c2)nn1
inhibition [1]: 98% | IC50 [7]: > 200 µM | IC50 (Huh-7): > 200 µM | IC50 (Vero): > 200 µM | IC50 (A549): 21.3 µM | EC50 (West Nile virus [4]): 23.1 µM | EC50 (West Nile virus [8]): 12 µM | EC50 (West Nile virus [9]): 3.4 µM | Papp [5]: 0.21 ×10⁻⁶ cm/s | remaining at 1 h, 50 µM [6]: 99% | Activity (West Nile virus [10]): inactive | Activity (West Nile virus [11]): Active | Activity (West Nile virus [12]): inactive | Activity (West Nile virus [13]): Active | Activity (West Nile virus [14]): Active | Activity (West Nile virus [15]): Active | Activity (West Nile virus [16]): inactive

CCCCc1cn(-c2cccc(S(=O)(=O)Nc3ccccc3F)c2)nn1
inhibition [1]: 24% | CC50 at 72 h [3]: > 200 µM | EC50 (West Nile virus [4]): > 200 µM

CCc1cn(-c2cccc(S(=O)(=O)Nc3ccccc3C(F)(F)F)c2)nn1
inhibition [1]: 71%

NC(=O)c1ncn([C@@H]2O[C@H](CO)[C@@H](O)[C@H]2O)n1 [RIBAVIRIN]
IC50 (Huh-7): > 200 µM | EC50 (West Nile virus [4]): 90 to 95.5 µM | EC50 (West Nile virus [8]): 95 µM | EC50 (West Nile virus [9]): 46 µM | EC50 (West Nile virus [2]): 71.2 µM

CCCCc1cn(-c2cccc(S(=O)(=O)Nc3ccccc3)c2)nn1
inhibition [1]: 31%
